# Experimental data from different studies.
# Compare with care: the assays were run in different laboratories.
SMILES,test system,conditions,AUC
CS(=O)(=O)CCC#N,"human, plasma","oral, 1000 mg, multiple doses, once daily",723000 ng·h/mL
CCOc1ccc(Cc2cc([C@@H]3O[C@H](CO)[C@@H](O)[C@H](O)[C@H]3O)ccc2Cl)cc1,"human, plasma","oral, 10 mg, multiple doses, steady state",493 ng·h/mL
COc1cc(C(=O)NC2CCN(C)CC2)c(F)cc1Nc1ncc(C(F)(F)F)c(Oc2cccc3c2C(=O)N(C)C3)n1,"human, plasma","oral, 200 mg, multiple doses, once daily, steady state, patients",35.4 µM·h
Cc1ccc(C(=O)N(CCCN)[C@@H](c2oc3cc(Cl)ccc3c(=O)c2Cc2ccccc2)C(C)C)cc1,"human, plasma","intravenous, 6 mg/m², single dose, patients, infusion",8150 ng·h/mL
CS(=O)(=O)CCNCc1ccc(-c2ccc3ncnc(Nc4ccc(OCc5cccc(F)c5)c(Cl)c4)c3c2)o1,"human, serum","oral, 1250 mg, single dose, fed",27300 ng·h/mL
Cn1c(=O)oc2ccc(-c3ccc(C[C@@H](C#N)NC(=O)[C@@H]4CNCCCO4)cc3)cc21,"male human, plasma","oral, 5 mg, single dose, healthy volunteers",0.915 µM·h
OC[C@H]1O[C@@H](c2ccc(Cl)c(Cc3ccc(O[C@H]4CCOC4)cc3)c2)[C@H](O)[C@@H](O)[C@@H]1O,"male human, plasma","oral, 25 mg, multiple doses, once daily, steady state, healthy volunteers",3960 ng·h/mL
C[C@@H](c1ccc2nccn2c1)n1nnc2ncc(-c3cnn(C)c3)nc21,"human, plasma","oral, 200 mg",4010 ng·h/mL
CC(C)(C)OC[C@@H]1C(=O)NCCN1C(=O)C[C@H](N)Cc1cc(F)c(F)cc1F,"human, plasma","oral, 5 mg, multiple doses, once daily, steady state",94.2 ng·h/mL
NS(=O)(=O)NCCNc1nonc1C(=NO)Nc1ccc(F)c(Br)c1,"human, plasma","oral, 50 mg, multiple doses, once daily, steady state, patients",1.58 µM·h
